Measured values reported in ChEMBL document CHEMBL4138128, “Structural design, synthesis and pharmacological evaluation of thiazoles against Trypanosoma cruzi” (Eur J Med Chem, 2017).

What was measured:
[1] = Cytotoxicity against mouse J774 cells assessed as reduction in cell viability after 72 hrs by alamar blue assay; assay type: cell-based
Summary of the method: (§1)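 H9c2 or J774 cells (1 x 10^4/well) in DMEM/10% FBS preincubated 24 h, then exposed 72 h to six concentrations (0.41 to 100 µM) in triplicate, DMSO under 1%. Viability by AlamarBlue, read after 6 h at 570/600 nm; CC50 from three independent experiments; gentian violet positive control.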

Trypanosoma cruzi = assay: Antitrypanosomal activity against bloodstream trypomastigote stage of Trypanosoma cruzi Y infected in monkey LLC-MK2 cells assessed as reduction in parasite motility measured after 24 hrs by neubauer chamber method; assay type: functional, organism-based; details: LLC-MK2, 24 h
Summary of the method: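 Y strain trypomastigotes from LLC-MK2 supernatants, 4x10^5/well, incubated 24 h at 37°C, 5% CO2 with five concentrations; viable parasites counted by motility in Neubauer chamber. Inhibition versus untreated cultures; IC50 by non-linear regression; benznidazole reference.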

[2] = Cytotoxicity against rat H9c2 cells assessed as reduction in cell viability after 72 hrs by alamar blue assay; assay type: cell-based; summary of the method: as §1
[3] = Solubility of the compound in pH 5.5 sodium acetate buffer at 10 uM; details: pH 5.5, 10 µM
[4] = biological target: Cruzipain (Trypanosoma cruzi) (UniProt P25779); assay: Inhibition of recombinant Trypanosoma cruzi cruzain at 10 uM preincubated for 10 mins followed by Z-FR-AMC substrate addition measured for 5 mins at 12 secs time interval by […] relative to control
Summary of the method: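 Cruzain 0.5 nM in 0.1 M sodium acetate pH 5.5, 1 mM beta-mercaptoethanol, 0.01% Triton X-100, 25 °C; 10 min preincubation, then Z-FR-AMC 2.5 µM (Km 1 µM). Fluorescence (ex 340, em 440) read continuously 5 min; initial rates versus DMSO control. Screens at 10 µM, two independent runs in triplicate; IC50 from at least seven concentrations, four-parameter fit, at least two curves.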

Chain of Cruzipain (Trypanosoma cruzi) (P25779 123-467 limits assumed): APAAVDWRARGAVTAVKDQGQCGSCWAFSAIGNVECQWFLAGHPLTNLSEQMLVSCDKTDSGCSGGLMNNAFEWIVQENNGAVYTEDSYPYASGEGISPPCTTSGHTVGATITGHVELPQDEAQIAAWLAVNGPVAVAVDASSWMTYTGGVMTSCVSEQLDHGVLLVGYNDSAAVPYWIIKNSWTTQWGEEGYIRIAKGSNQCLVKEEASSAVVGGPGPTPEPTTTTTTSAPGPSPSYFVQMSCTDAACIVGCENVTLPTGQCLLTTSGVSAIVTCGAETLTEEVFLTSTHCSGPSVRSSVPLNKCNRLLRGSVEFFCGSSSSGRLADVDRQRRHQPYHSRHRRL

| Compound | CC50 at 72 h [1] | IC50 (Trypanosoma cruzi) | CC50 at 72 h [2] | solubility [3] | inhibition [4] |
| --- | --- | --- | --- | --- | --- |
| C/C(=N\Nc1nc(-c2ccc(-c3ccccc3)cc2)cs1)c1ccc(Cl)c(Cl)c1 | > 50 µM | > 50 µM | > 50 µM | Soluble | 44% |
| C/C(=N\Nc1nc(-c2cccc([N+](=O)[O-])c2)cs1)c1ccc(Cl)c(Cl)c1 | > 50 µM | > 50 µM | > 50 µM | Soluble |  |
| C/C(=N\Nc1nc(-c2ccc(Cl)c(Cl)c2Cl)cs1)c1ccc(Cl)c(Cl)c1 | 21.3 µM | 6 µM | 17 µM | Soluble | 38% |
| C/C(=N\Nc1nc(-c2ccc(Br)cc2)c(C)s1)c1ccc(Cl)c(Cl)c1 | > 50 µM | 19.1 µM | > 50 µM | Soluble | 74% |
| C/C(=N\Nc1nc(-c2ccc(Cl)c(Cl)c2)cs1)c1ccc(Cl)c(Cl)c1 | > 50 µM | > 50 µM | > 50 µM | Soluble |  |
| C/C(=N\Nc1nc(-c2ccc(Cl)cc2Cl)cs1)c1ccc(Cl)c(Cl)c1 | > 50 µM | > 50 µM | > 50 µM | Soluble | 35% |
| C/C(=N\N=c1\scc(-c2ccccc2)n1-c1ccccc1)c1ccc(Cl)c(Cl)c1 | > 50 µM | > 50 µM | > 50 µM | Soluble | 31% |
| C/C(=N\Nc1nc(-c2ccccc2)cs1)c1ccc(Cl)c(Cl)c1 | > 50 µM | > 50 µM | > 50 µM | Soluble | 59% |
| C/C(=N\Nc1nc(-c2ccc(C)cc2)cs1)c1ccc(Cl)c(Cl)c1 | > 50 µM | 47.7 µM | > 50 µM | Soluble | 75% |
| C/C(=N\N=c1\scc(-c2ccccc2)n1C)c1ccc(Cl)c(Cl)c1 | > 50 µM | > 50 µM | > 50 µM | Soluble | 12% |
| CN(C)c1ccc(C(=C2C=CC(=[N+](C)C)C=C2)c2ccc(N(C)C)cc2)cc1 [GENTIAN VIOLET] |  |  | 1.5 µM |  |  |
| C/C(=N\Nc1nc(-c2ccc(Br)cc2)cs1)c1ccc(Cl)c(Cl)c1 | > 50 µM | > 50 µM | > 50 µM | Soluble | 43% |
